For experiment [1], the target named is T1, Hypoxanthine-guanine phosphoribosyltransferase (Homo sapiens) (UniProt P00492).
T1 sequence (whole entry): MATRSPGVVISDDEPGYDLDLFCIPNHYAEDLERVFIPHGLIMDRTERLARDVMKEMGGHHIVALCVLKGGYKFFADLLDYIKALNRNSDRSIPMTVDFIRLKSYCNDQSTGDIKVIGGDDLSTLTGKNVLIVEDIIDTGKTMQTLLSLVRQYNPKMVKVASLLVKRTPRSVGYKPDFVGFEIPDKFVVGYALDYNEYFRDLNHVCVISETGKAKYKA
The experiment is described as follows: Ability to inhibit hypoxanthine-guanine phosphoribosyltransferase in crude extracts of H.Ep.-2 cells.

Experiment [2] concerns Plasmodium berghei. The experiment is described as follows: Activity against Plasmodium berghei in mice (Mus musculus). The experiment is classed as functional, organism-based. The method, boiled down:
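Mice infected with P. berghei; survival time (life span) of treated mice was the read-out.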
Note: test concentration or dose not given here.

As for `CCOC(=O)/C=C/Cn1cnc2nc(N)nc(O)c21`, the Activity result in experiment [1] is “No inhibition”; in experiment [2] it was “Not significant”.
Take `O=[N+]([O-])c1cccc(Cn2cnc3ncnc(O)c32)c1`: the Activity entry was “No inhibition” in experiment [1] and “Not significant” in experiment [2].
For `Nc1nc(O)c2c(ncn2CCNC(=O)c2ccc(S(=O)(=O)F)cc2)n1`, in that order: “No inhibition” and “Not significant”.
For `Nc1nc(O)c2c(ncn2CC(O)CO)n1` (stereo not drawn), in that order: “No inhibition” and “Not significant”.
`Nc1nc(O)c2c(ncn2CCNC(=O)c2ccc(Cl)cc2)n1`: the figures for the Activity entry in experiment [1] and in experiment [2] were “No inhibition” and “Not significant”, respectively.
Consider `Nc1ccc(Cn2cnc3ncnc(O)c32)cc1`, for which the Activity result in experiment [1] is “No inhibition”; in experiment [2], “Not significant”.
`Nc1nc(O)c2c(ncn2CCNC(=O)c2cccc(S(=O)(=O)F)c2)n1`: the Activity result was “No inhibition” in experiment [1] and “Not significant” in experiment [2].
Take `O=C(CBr)Nc1ccc(Cn2cnc3ncnc(O)c32)cc1`: the Activity entry in experiment [1] is “No inhibition”; in experiment [2] it was “Not significant”.
For `Nc1nc(O)c2c(ncn2Cc2cccc(NC(=O)c3cccc(S(=O)(=O)F)c3)c2)n1`, in that order: “No inhibition” and “Not significant”.
As for `O=C(Nc1ccc(Cn2cnc3ncnc(O)c32)cc1)c1cccc(S(=O)(=O)F)c1`, the values for the Activity result in experiment [1] and in experiment [2] were “No inhibition” and “Not significant”, respectively.
Taken in the same sequence, the figures for `Nc1nc(O)c2c(ncn2Cc2ccc(NC(=O)c3ccc(S(=O)(=O)F)cc3)cc2)n1` were “No inhibition” and “Not significant”.
For `Nc1nc(O)c2c(ncn2CC(O)CNC(=O)c2cccc(S(=O)(=O)F)c2)n1` (stereo not drawn), in that order: “No inhibition” and “Not significant”.
Taken in the same sequence, the figures for `Nc1nc(O)c2c(ncn2CCO)n1` were “No inhibition” and “Not significant”.
For `Nc1nc(O)c2c(ncn2Cc2cccc([N+](=O)[O-])c2)n1`, the Activity result was “No inhibition” in experiment [1] and “Not significant” in experiment [2].
For `Nc1nc2c(ncn2[C@@H]2O[C@H](CO)[C@@H](O)[C@H]2O)c(=O)[nH]1`, the Activity result in experiment [1] was “No inhibition”; in experiment [2], “Not significant”.
For `CC(=O)OC[C@H]1O[C@@H](N2C=NC3C(=O)N=C(N)N=C32)[C@H](OC(C)=O)[C@@H]1OC(C)=O` (stereo partly drawn), in that order: “No inhibition” and “Not significant”.
Taken in the same sequence, the figures for `[N-]=[N+]=NCCn1cnc2nc(N)nc(O)c21` were “No inhibition” and “Not significant”.
Regarding `Nc1nc(O)c2c(ncn2CC=O)n1`, the Activity result is “No inhibition” in experiment [1] and “Not significant” in experiment [2].
On to `Nc1nc(O)c2c(ncn2CC(O)CNC(=O)CBr)n1` (stereo not drawn), for which the Activity entry in experiment [1] was “No inhibition”; in experiment [2], “Not significant”.
For `Nc1nc(O)c2c(n1)[n+](C1O[C@H](CO)[C@@H](O)[C@H]1O)cn2CCO` (stereo partly drawn), in that order: “No inhibition” and “Not significant”.
For `Nc1cccc(Cn2cnc3nc(N)nc(O)c32)c1`, the Activity entry in experiment [1] was “No inhibition”; in experiment [2] it was “Not significant”.
Taken in the same sequence, the figures for `O=C1c2ccccc2C(=O)N1CC(O)Cn1cnc2ncnc(O)c21` (stereo not drawn) were “No inhibition” and “Not significant”.
For `Nc1nc(O)c2c(ncn2CC(O)CNC(=O)c2ccc(S(=O)(=O)F)cc2)n1` (stereo not drawn), the figures for the Activity result in experiment [1] and in experiment [2] were “No inhibition” and “Not significant”, respectively.
Taken in the same sequence, the figures for `OCC(O)Cn1cnc2ncnc(O)c21` (stereo not drawn) were “No inhibition” and “Not significant”.
For `OCCn1cnc2ncnc(O)c21`, in that order: “No inhibition” and “Not significant”.
Consider `[N-]=[N+]=NCC(O)Cn1cnc2nc(N)nc(O)c21` (stereo not drawn), for which the Activity result in experiment [1] was “No inhibition”; in experiment [2], “Not significant”.
Regarding `Nc1nc(O)c2c(ncn2CC(O)CNC(=O)c2ccc(Cl)cc2)n1` (stereo not drawn), the Activity result was “No inhibition” in experiment [1] and “Not significant” in experiment [2].
For `O=C(Nc1ccc(Cn2cnc3ncnc(O)c32)cc1)c1ccc(S(=O)(=O)F)cc1`, in that order: “No inhibition” and “Not significant”.
`NCCn1cnc2nc(N)nc(O)c21`: the Activity entry was “No inhibition” in experiment [1] and “Not significant” in experiment [2].
Regarding `Nc1nc(O)c2c(n1)nc(Cl)n2CCCl`, the figures for the Activity result in experiment [1] and in experiment [2] were “No inhibition” and “Not significant”, respectively.
Taken in the same sequence, the figures for `Nc1nc(O)c2c(ncn2Cc2cccc(NC(=O)c3ccc(S(=O)(=O)F)cc3)c2)n1` were “No inhibition” and “Not significant”.
Regarding `Nc1nc(O)c2c(ncn2CC(O)CCl)n1` (stereo not drawn), the Activity entry in experiment [1] is “No inhibition”; in experiment [2] it was “Not significant”.
For `CC(=O)OCC1OC([n+]2cn(CCO)c3c(O)nc(N)nc32)C(OC(C)=O)C1OC(C)=O` (stereo not drawn), in that order: “No inhibition” and “Not significant”.
As to `Nc1nc(O)c2c(ncn2Cc2cccc(NC(=O)CBr)c2)n1`, the Activity entry in experiment [1] was “No inhibition”; in experiment [2] it was “Not significant”.
Taken in the same sequence, the figures for `O=[N+]([O-])c1ccc(Cn2cnc3ncnc(O)c32)cc1` were “No inhibition” and “Not significant”.
Taken in the same sequence, the figures for `Oc1ncnc2ncn(CC(O)CCl)c12` (stereo not drawn) were “No inhibition” and “Not significant”.
For `O=C(Nc1ccc(Cn2cnc3ncnc(O)c32)cc1)c1ccc(Cl)cc1`, in that order: “No inhibition” and “Not significant”.
Turning to `Nc1nc(O)c2c(ncn2Cc2ccc([N+](=O)[O-])cc2)n1`, the Activity entry in experiment [1] was “No inhibition”; in experiment [2], “Not significant”.
Consider `Nc1nc(O)c2c(ncn2Cc2ccc(NC(=O)c3ccc(Cl)cc3)cc2)n1`, for which the Activity entry was “No inhibition” in experiment [1] and “Not significant” in experiment [2].
Taken in the same sequence, the figures for `Nc1cccc(Cn2cnc3ncnc(O)c32)c1` were “No inhibition” and “Not significant”.
For `Nc1nc(O)c2c(ncn2Cc2ccc(NC(=O)c3cccc(S(=O)(=O)F)c3)cc2)n1`, in that order: “No inhibition” and “Not significant”.
As for `Nc1nc(O)c2c(ncn2Cc2ccc(NC(=O)CBr)cc2)n1`, the figures for the Activity entry in experiment [1] and in experiment [2] were “No inhibition” and “Not significant”, respectively.
Taken in the same sequence, the figures for `Nc1nc(O)c2c(ncn2CCCS(=O)(=O)O)n1` were “No inhibition” and “Not significant”.
`Nc1ccc(Cn2cnc3nc(N)nc(O)c32)cc1`: the Activity result is “No inhibition” in experiment [1] and “Not significant” in experiment [2].
`Nc1nc(O)c2c(ncn2Cc2cccc(NC(=O)c3ccc(Cl)cc3)c2)n1`: the Activity result was “No inhibition” in experiment [1] and “Not significant” in experiment [2].
As for `NCC(O)Cn1cnc2nc(N)nc(O)c21` (stereo not drawn), the results for the Activity entry in experiment [1] and in experiment [2] were “No inhibition” and “Not significant”, respectively.
Taken in the same sequence, the figures for `Nc1nc(O)c2c(ncn2CCCl)n1` were “No inhibition” and “Not significant”.
Taken in the same sequence, the figures for `Nc1nc(O)c2c(ncn2CCNC(=O)CBr)n1` were “No inhibition” and “Not significant”.
With `Nc1nc(O)c2c(ncn2CC(O)CN2C(=O)c3ccccc3C2=O)n1` (stereo not drawn), the Activity result in experiment [1] was “No inhibition”; in experiment [2], “Not significant”.
